Assay results: ChEMBL document CHEMBL1154046, “Synthesis of some urea and thiourea derivatives of 3-phenyl/ethyl-2-thioxo-2,3-dihydrothiazolo[4,5-d]pyrimidine and their antagonistic effects on haloperidol-induced catalepsy and oxidative stress in mice” (2009)

What was measured:
Type in all cases: functional
Conditions in all cases: route intraperitoneal, in the assay text read “ip” for “po”
[1] = system: Mus musculus; assay: Inhibition of haloperidol-induced catalepsy in Swiss albino mouse assessed as time elapsed until release of forepaw from bar at 100 mg/kg, […] 30 min prior to haloperidol challenge measured after 120 mins by bar test
Summary of the method: (§1)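 Adult male pathogen-free Swiss albino mice (18–25 g), n = 5 per group, each used once. Compounds at 100 mg/kg i.p. were given as a suspension in 0.5% gum acacia 30 min before haloperidol 5 mg/kg i.p. Forepaws were placed on a horizontal bar 9 cm high, and descent time was recorded every 30 min for 3 h. Testing ran at 23 ± 1 °C under 20 lux. Values are mean ± S.E.M.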

[2] = system: Mus musculus; assay: Inhibition of haloperidol-induced catalepsy in Swiss albino mouse assessed as time elapsed until release of forepaw from bar at 100 mg/kg, […] 30 min prior to haloperidol challenge measured after 180 mins by bar test; summary of the method: as §1
[3] = system: Mus musculus; assay: Inhibition of haloperidol-induced catalepsy in Swiss albino mouse assessed as time elapsed until release of forepaw from bar at 100 mg/kg, […] 30 min prior to haloperidol challenge measured after 90 mins by bar test; summary of the method: as §1
[4] = system: Mus musculus; assay: Inhibition of haloperidol-induced catalepsy in Swiss albino mouse assessed as time elapsed until release of forepaw from bar at 100 mg/kg, […] 30 min prior to haloperidol challenge measured after 30 mins by bar test; summary of the method: as §1
[5] = system: Mus musculus; assay: Inhibition of haloperidol-induced catalepsy in Swiss albino mouse assessed as time elapsed until release of forepaw from bar at 100 mg/kg, […] 30 min prior to haloperidol challenge measured after 60 mins by bar test; summary of the method: as §1
[6] = system: Mus musculus; assay: Inhibition of haloperidol-induced catalepsy in Swiss albino mouse assessed as time elapsed until release of forepaw from bar at 100 mg/kg, […] 30 min prior to haloperidol challenge measured after 150 mins by bar test; summary of the method: as §1
[7] = system: Mus musculus; assay: Inhibition of haloperidol-induced catalepsy in Swiss albino mouse at 100 mg/kg, […] 30 min prior to haloperidol challenge by bar test relative to haloperidol control
Summary of the method: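 Mice received compound at 100 mg/kg i.p. (in 0.5% gum acacia) 30 min before haloperidol 5 mg/kg i.p., n = 5. The bar test was run every 30 min over 3 h, and descent times were summed as CDT [3 h]. Haloperidol CDT minus vehicle CDT was set as 100% catalepsy, and % inhibition was calculated against it.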

Row | Structure (SMILES) | catalepsy descent time [1] [min] | Catalepsy duration (time to release forepaw from bar) [2] [min] | catalepsy descent time [3] [min] | descent time [4] [min] | Catalepsy time (forepaw descent time) [5] [min] | Time to forepaw release from bar [6] [min] | inhibition (INH) [7] [%]
1 | O=[N+]([O-])c1ccc(NC(=S)Nc2ncnc3c2sc(=S)n3-c2ccccc2)cc1 | 2.45 | 2.65 | 2.18 | 0.967 | 1.88 | 2.68 | 47.5
2 | CCn1c(=S)sc2c(NC(=O)Nc3ccc(Cl)cc3)ncnc21 | 2.53 | 4.12 | 2.72 | 1.07 | 2.88 | 3.77 | 64.1
3 | O=C(Nc1ccccc1Cl)Nc1ncnc2c1sc(=S)n2-c1ccccc1 | 2.78 | 2.9 | 2.4 | 1.27 | 1.97 | 2.92 | 53
4 | O=C(Nc1ccccc1)Nc1ncnc2c1sc(=S)n2-c1ccccc1 | 2.23 | 3.25 | 1.63 | 0.75 | 2.13 | 3.33 | 49.5
5 | O=C(Nc1ccc([N+](=O)[O-])cc1)Nc1ncnc2c1sc(=S)n2-c1ccccc1 | 2.08 | 3.93 | 1.98 | 0.883 | 1.32 | 3.18 | 49.7
6 | CCn1c(=S)sc2c(NC(=S)Nc3ccc(OC)cc3)ncnc21 | 1.9 | 2.23 | 1.53 | 0.433 | 0.717 | 2.1 | 32.3
7 | S=C(Nc1ccccc1)Nc1ncnc2c1sc(=S)n2-c1ccccc1 | 3.2 | 3.62 | 1.25 | 1.1 | 0.967 | 3.6 | 51
8 | COc1ccc(NC(=O)Nc2ncnc3c2sc(=S)n3-c2ccccc2)cc1 | 2.25 | 2.15 | 1.67 | 0.95 | 1.53 | 2.08 | 39
9 | S=C(Nc1ccccc1Cl)Nc1ncnc2c1sc(=S)n2-c1ccccc1 | 2.63 | 3.97 | 3.08 | 1.07 | 1.93 | 4.02 | 62.6
10 | S=C(Nc1ccc(Cl)cc1)Nc1ncnc2c1sc(=S)n2-c1ccccc1 | 2.8 | 4.47 | 2.55 | 0.967 | 2.45 | 3.48 | 62.6
11 | CCn1c(=S)sc2c(NC(=S)Nc3ccccc3)ncnc21 | 2.33 | 2.85 | 2.32 | 1.22 | 1.92 | 2.87 | 50.1
12 | O=C(Nc1ccccc1F)Nc1ncnc2c1sc(=S)n2-c1ccccc1 | 2.35 | 2.63 | 2.77 | 1.38 | 2.1 | 2.53 | 51.2
13 | O=C(CCCN1CCC(O)(c2ccc(Cl)cc2)CC1)c1ccc(F)cc1 [HALOPERIDOL] | 5 | 5 | 4.55 | 3.05 | 3.73 | 5 | 
